# ChEMBL document CHEMBL1125313, “Analogs of Ac-CCK-7 incorporating dipeptide mimics in place of Met28-Gly29” (J Med Chem, 1992)
# Starred links: 1 amine or outer side, 2 acyl side, 3 side chain; linkers in the order of their positions; H or OH if unused. Non-standard residues stand in square brackets, D forms with d. Residues, ends and D or L forms follow the SMILES beside them. Phe(4-SO3H) = N[C@@H](Cc1ccc(S(=O)(=O)O)cc1)C(=O)O; X3 = O=C(C[C@@H]1CCCC[C@@H]1N[*:1])[*:2]; X5 = O=C(C[C@H]1CCCC[C@@H]1N[*:1])[*:2]; X1 = Cc1c(N[*:1])cccc1C(=O)[*:2]; X4 = Cc1ccc(N[*:1])cc1C(=O)[*:2]; 3Abz = Nc1cccc(C(=O)O)c1; 4Abz = Nc1ccc(C(=O)O)cc1; CO = O=C([*:1])[*:2]; Ahx = NCCCCCC(=O)O; Ava = NCCCCC(=O)O; GABA = NCCCC(=O)O; βAla = NCCC(=O)O
# Tests used:
# [1] = target: T1, Gastrin/cholecystokinin type B receptor (Bos taurus, UniProt P79266); test: Inhibition of [3H]propionyl-CCK-8 binding to Cholecystokinin type B receptor in bovine striatum; type: tissue-based
# T1 sequence (P79266 whole entry): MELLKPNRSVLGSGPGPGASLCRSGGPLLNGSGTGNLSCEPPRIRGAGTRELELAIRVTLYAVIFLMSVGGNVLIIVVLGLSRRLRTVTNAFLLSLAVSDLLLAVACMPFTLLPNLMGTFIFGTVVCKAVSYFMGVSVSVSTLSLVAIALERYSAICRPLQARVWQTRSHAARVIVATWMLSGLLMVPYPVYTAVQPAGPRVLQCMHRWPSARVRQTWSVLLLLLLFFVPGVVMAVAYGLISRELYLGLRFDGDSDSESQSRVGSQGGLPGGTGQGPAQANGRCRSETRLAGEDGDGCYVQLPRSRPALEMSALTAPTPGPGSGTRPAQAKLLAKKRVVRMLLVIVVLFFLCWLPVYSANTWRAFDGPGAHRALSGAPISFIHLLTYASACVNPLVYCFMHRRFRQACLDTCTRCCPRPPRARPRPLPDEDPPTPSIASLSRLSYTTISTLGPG
# Summary of the method: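 Frozen bovine striatum homogenized at 0 °C in 10 mM HEPES, 130 mM NaCl, 5 mM MgCl2, pH 7.4. Pellet (48000g) resuspended in same buffer plus PMSF and bacitracin, ~0.26 mg protein per 2 mL. Incubated 30 min at 25 °C with 0.15 nM (final) [propionyl-3H]CCK-8. GF/B filtration, scintillation counting. Nonspecific binding with 1 μM CCK-8. IC50 by log-probit; actives confirmed in duplicate.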
# [2] = target: T2, Cholecystokinin receptor type A (Rattus norvegicus, UniProt P30551); test: The compound was tested in vitro for inhibition of specific [3H]propionyl-CCK-8 binding to cholecystokinin type A receptor in rat pancreatic membranes; type: cell membranes, Membrane
# T2 sequence (P30551 whole entry): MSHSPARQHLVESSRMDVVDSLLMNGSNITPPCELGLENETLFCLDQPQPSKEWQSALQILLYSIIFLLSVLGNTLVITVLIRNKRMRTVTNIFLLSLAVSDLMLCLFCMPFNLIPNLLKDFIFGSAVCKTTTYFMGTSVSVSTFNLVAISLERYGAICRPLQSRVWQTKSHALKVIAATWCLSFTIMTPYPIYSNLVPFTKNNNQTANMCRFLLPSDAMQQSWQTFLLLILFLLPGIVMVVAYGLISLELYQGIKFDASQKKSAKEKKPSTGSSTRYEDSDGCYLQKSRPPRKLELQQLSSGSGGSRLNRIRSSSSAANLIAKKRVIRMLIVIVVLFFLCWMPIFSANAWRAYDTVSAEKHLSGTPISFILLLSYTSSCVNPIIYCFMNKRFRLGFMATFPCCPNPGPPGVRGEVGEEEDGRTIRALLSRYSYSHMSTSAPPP
# Summary of the method: (§1)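 Fresh pancreas from fasted rats homogenized at 0 °C in 10 mM HEPES, 130 mM NaCl, 5 mM MgCl2, pH 7.4. Pellet (48000g) resuspended in same buffer plus PMSF and bacitracin, ~0.100 mg protein per 1 mL. Incubated 30 min at 25 °C with 0.15 nM (final) [propionyl-3H]CCK-8. Filtered on GF/B and counted. Nonspecific binding with 1 μM CCK-8. IC50 by log-probit; actives confirmed in duplicate.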
# [3] = test system: Rattus norvegicus; test: Compound was evaluated for its ability to suppress food intake in one of two meal-fed rats after intraperitoneal administration of 32 ug/kg; type: functional
# Summary of the method: (§2)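 Male Sprague-Dawley rats fed in one of two meal models, peptide ip. In "1-2-1" model, rats trained 4 days to eat ground chow 9–10 a.m. and 12–1 p.m., dosed 15 min before first meal, groups of 5–6. Or rats fasted 17 h overnight, given vehicle (100% DMSO) or peptide ip, 0.33 mL/kg, food weighed after 1 h, groups of 5–7. First-hour intake as % of control. ED50 from log-probit analysis; t-test versus controls.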
# [4] = target: T2, Cholecystokinin receptor type A; test: The compound was tested in vitro for inhibition of specific [3H]propionyl-CCK-8 binding to Cholecystokinin type A receptor in rat pancreatic membranes; type: cell membranes, Membrane; summary of the method: as §1
# [5] = test system: Rattus norvegicus; test: Dose which caused 50% inhibition of the control intake was determined by log-probit analysis after intraperitoneal administration; type: functional; settings: ip; summary of the method: as §2
# [6] = test system: Rattus norvegicus; test: Compound was evaluated for its ability to suppress food intake in one of two meal-fed rats after intraperitoneal administration of 320 ug/kg; type: functional; summary of the method: as §2
# [7] = test system: Rattus norvegicus; test: Compound was evaluated for its ability to suppress food intake in one of two meal-fed rats after intraperitoneal administration of 0.3 ug/kg; type: functional; summary of the method: as §2
# [8] = test system: Rattus norvegicus; test: Compound was evaluated for its ability to suppress food intake in one of two meal-fed rats after intraperitoneal administration of 20 ug/kg; type: functional; summary of the method: as §2
# [9] = test system: Rattus norvegicus; test: Compound was evaluated for its ability to suppress food intake in one of two meal-fed rats after intraperitoneal administration of 3 ug/kg; type: functional; summary of the method: as §2
# [10] = Dose which caused 50% inhibition of the control intake was determined by log-probit analysis after intraperitoneal administration (CCK-8 receptor); settings: Rattus norvegicus
# [11] = test system: Rattus norvegicus; test: Compound was evaluated for its ability to suppress food intake in one of two meal-fed rats after intraperitoneal administration of 10 ug/kg; type: functional; summary of the method: as §2
# [12] = test system: Rattus norvegicus; test: Compound was evaluated for its ability to suppress food intake in one of two meal-fed rats after intraperitoneal administration of 1240 ug/kg; type: functional; summary of the method: as §2
# [13] = test system: Rattus norvegicus; test: Compound was evaluated for its ability to suppress food intake in one of two meal-fed rats after intraperitoneal administration of 14 ug/kg; type: functional; summary of the method: as §2
# [14] = test system: Rattus norvegicus; test: Compound was evaluated for its ability to suppress food intake in one of two meal-fed rats after intraperitoneal administration of […]; type: functional
SMILES,IC50 [1] [nM],IC50 [2] [nM],Control [3] [%],IC50 [4] [nM],ED50 [5] [µmol/kg],Control [6] [%],Control [9] [%],further results
CSCC[C@H](NC(=O)[C@H](Cc1c[nH]c2ccccc12)NC(=O)CCNC(=O)[C@H](Cc1ccc(S(=O)(=O)O)cc1)NC(=O)O)C(=O)N[C@@H](CC(=O)O)C(=O)N[C@@H](Cc1ccccc1)C(N)=O ({CO}-[Phe(4-SO3H)][βAla]WMDF-NH2),3600,10000,108,,,,,
CSCC[C@H](NC(=O)[C@H](Cc1c[nH]c2ccccc12)NC(=O)c1cc(NC(=O)[C@H](Cc2ccc(S(=O)(=O)O)cc2)NC(=O)O)ccc1C)C(=O)N[C@@H](CC(=O)O)C(=O)N[C@@H](Cc1ccccc1)C(N)=O ({CO}-[Phe(4-SO3H)][X4]WMDF-NH2),5,,,73,> 320,95,,
CSCC[C@H](NC(=O)[C@H](Cc1c[nH]c2ccccc12)NC(=O)CCCNC(=O)[C@H](Cc1ccc(S(=O)(=O)O)cc1)NC(=O)O)C(=O)N[C@@H](CC(=O)O)C(=O)N[C@@H](Cc1ccccc1)C(N)=O ({CO}-[Phe(4-SO3H)][GABA]WMDF-NH2),1.8,4.9,11,,,1,69,Control [7]: 104%; Control [8]: 6%; ED50 [10]: 4.7 µmol/kg
CSCC[C@H](NC(=O)[C@H](Cc1c[nH]c2ccccc12)NC(=O)C[C@H]1CCCC[C@@H]1NC(=O)[C@H](Cc1ccc(S(=O)(=O)O)cc1)NC(=O)O)C(=O)N[C@@H](CC(=O)O)C(=O)N[C@@H](Cc1ccccc1)C(N)=O ({CO}-[Phe(4-SO3H)][X5]WMDF-NH2),,,,165,> 320,90,,
CSCC[C@H](NC(=O)[C@H](Cc1c[nH]c2ccccc12)NC(=O)c1cccc(NC(=O)[C@H](Cc2ccc(S(=O)(=O)O)cc2)NC(=O)O)c1)C(=O)N[C@@H](CC(=O)O)C(=O)N[C@@H](Cc1ccccc1)C(N)=O ({CO}-[Phe(4-SO3H)][3Abz]WMDF-NH2),0.48,,14,2.1,3,4,52,
CSCC[C@H](NC(=O)[C@H](Cc1c[nH]c2ccccc12)NC(=O)CNC(=O)[C@H](Cc1ccc(S(=O)(=O)O)cc1)NC(=O)O)C(=O)N[C@@H](CC(=O)O)C(=O)N[C@@H](Cc1ccccc1)C(N)=O ({CO}-[Phe(4-SO3H)]GWMDF-NH2),1300,1200,69,,,,,
CSCC[C@H](NC(=O)[C@H](Cc1c[nH]c2ccccc12)NC(=O)CCCCNC(=O)[C@H](Cc1ccc(S(=O)(=O)O)cc1)NC(=O)O)C(=O)N[C@@H](CC(=O)O)C(=O)N[C@@H](Cc1ccccc1)C(N)=O ({CO}-[Phe(4-SO3H)][Ava]WMDF-NH2),9,22,54,,,9,102,
CSCC[C@H](NC(=O)[C@H](Cc1ccc(S(=O)(=O)O)cc1)NC(=O)O)C(=O)NCC(=O)N[C@@H](Cc1c[nH]c2ccccc12)C(=O)N[C@@H](CCSC)C(=O)N[C@@H](CC(=O)O)C(=O)N[C@@H](Cc1ccccc1)C(N)=O ({CO}-[Phe(4-SO3H)]MGWMDF-NH2),4.4,0.6,6,,,,81,Control [11]: 36%; ED50 [10]: 7 µmol/kg
CSCC[C@H](NC(=O)[C@H](Cc1c[nH]c2ccccc12)NC(=O)CCCCCNC(=O)[C@H](Cc1ccc(S(=O)(=O)O)cc1)NC(=O)O)C(=O)N[C@@H](CC(=O)O)C(=O)N[C@@H](Cc1ccccc1)C(N)=O ({CO}-[Phe(4-SO3H)][Ahx]WMDF-NH2),13,360,,,,80,,
CSCC[C@H](NC(=O)[C@H](Cc1c[nH]c2ccccc12)NC(=O)c1ccc(NC(=O)[C@H](Cc2ccc(S(=O)(=O)O)cc2)NC(=O)O)cc1)C(=O)N[C@@H](CC(=O)O)C(=O)N[C@@H](Cc1ccccc1)C(N)=O ({CO}-[Phe(4-SO3H)][4Abz]WMDF-NH2),0.085,,,1600,> 1240,,,Control [12]: 75%
CSCC[C@H](NC(=O)[C@H](Cc1c[nH]c2ccccc12)NC(=O)c1cccc(NC(=O)[C@H](Cc2ccc(S(=O)(=O)O)cc2)NC(=O)O)c1C)C(=O)N[C@@H](CC(=O)O)C(=O)N[C@@H](Cc1ccccc1)C(N)=O ({CO}-[Phe(4-SO3H)][X1]WMDF-NH2),0.91,,44,2.7,24,5.9,,Control [13]: 58%; Control [14]: 104%
CSCC[C@H](NC(=O)[C@H](Cc1c[nH]c2ccccc12)NC(=O)C[C@@H]1CCCC[C@@H]1NC(=O)[C@H](Cc1ccc(S(=O)(=O)O)cc1)NC(=O)O)C(=O)N[C@@H](CC(=O)O)C(=O)N[C@@H](Cc1ccccc1)C(N)=O ({CO}-[Phe(4-SO3H)][X3]WMDF-NH2),3.4,,,161,> 320,80,,
